Assays:
[1] = target: Human immunodeficiency virus type 1 integrase (Human immunodeficiency virus 1, UniProt Q7ZJM1); experiment: Inhibition of HIV1 integrase expressed in Escherichia coli assessed as strand transfer activity by scintillation proximity assay
Outline: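 His6-tagged full-length HIV-1 IN (mutant) was preincubated 15 min at 22 °C with biotinylated U5 LTR donor DNA on streptavidin SPA beads, then [3H]-thymidine target DNA was added. Final: 2 pmol donor, 246 nM IN, 50 nM target, pH 7.2 MOPS, 4 mM MgCl2, 1% DMSO. Ran 50 min at 37 °C, stopped with EDTA/NaOH/CsCl, quench-corrected counts. IC50 from 4-parameter logistic fit, 2-3 replicates per concentration.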

[2] = test system: Human immunodeficiency virus 1; experiment: Antiviral activity against HIV1 RF in human CEM-SS cells assessed inhibition of virus-induced cytopathic effect by XTT assay; format: functional, organism-based; conditions: Human immunodeficiency virus 1, RF
Outline: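 CEM-SS cells (2×10^4/well) were infected with HIV-1 RF at an MOI giving 90% cell death by day 6. Compounds, in half-log dilutions with ≥2 replicate wells, were added at seeding before infection. On day 6, XTT/phenazine methosulfate was added for 4 h and read at A450. EC50 is the concentration restoring formazan to 50% of uninfected, compound-free cells.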

[3] = Cytotoxicity against human CEM-SS cells by XTT assay; format: cell-based
Outline: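 Uninfected CEM-SS cells (2×10^4/well) were exposed for 6 days to half-log compound dilutions (≥2 replicate wells) added at seeding. Viability was read by XTT formazan (4 h, A450). CC50 was derived from the drop in formazan versus uninfected, compound-free cells.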

[4] = Metabolic stability in human hepatocytes assessed as extraction ratio after 4 hrs; format: ADME, cell-based, Hepatocyte
[5] = Metabolic stability in human liver microsomes assessed as extraction ratio after 4 hrs in presence of NADPH; format: ADME, Microsome
[6] = Mutagenic activity in Salmonella Typhimurium TA100 by Biolum Ames test; format: toxicity; conditions: salmonella enterica subsp. enterica serovar typhimurium
[7] = Mutagenic activity in Salmonella Typhimurium TA98 by Biolum Ames test in presence of metabolizing enzyme; format: toxicity; conditions: salmonella enterica subsp. enterica serovar typhimurium
[8] = Mutagenic activity in Salmonella Typhimurium TA100 by Biolum Ames test in presence of metabolizing enzyme; format: toxicity; conditions: salmonella enterica subsp. enterica serovar typhimurium
[9] = Mutagenic activity in Salmonella Typhimurium TA98 by Biolum Ames test; format: toxicity; conditions: salmonella enterica subsp. enterica serovar typhimurium

Sequence of Human immunodeficiency virus type 1 integrase (Q7ZJM1 whole entry): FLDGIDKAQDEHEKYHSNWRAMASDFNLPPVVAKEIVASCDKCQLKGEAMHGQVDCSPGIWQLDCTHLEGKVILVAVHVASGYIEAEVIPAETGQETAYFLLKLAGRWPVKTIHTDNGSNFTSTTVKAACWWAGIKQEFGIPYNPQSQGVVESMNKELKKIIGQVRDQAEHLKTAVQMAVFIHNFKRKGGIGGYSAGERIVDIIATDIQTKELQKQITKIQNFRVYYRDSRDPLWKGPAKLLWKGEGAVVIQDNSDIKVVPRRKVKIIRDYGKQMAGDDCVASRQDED

SMILES | IC50 [1] | EC50 [2] | CC50 [3] | hepatic extraction ratio at 4 h [4] | hepatic extraction ratio at 4 h [5] | Activity [6] | Activity [7] | Activity [8] | Activity [9]
O=C(O)c1cc2ccn(Cc3cccc(Cl)c3Cl)c2cn1 | 5420 nM | – | – | – | – | – | – | – | –
O=C(NO)c1cc2ccn(Cc3cccc(Cl)c3Cl)c2cn1 | 442 nM | 35 nM | > 320000 nM | – | – | – | – | – | –
CC(C)N(O)C(=O)c1cc2ccn(Cc3ccc(F)cc3)c2cn1 | 8000 nM | 3500 nM | 36000 nM | 0.93 | – | – | – | – | –
O=C(NO)c1cc2ccn(Cc3cccc(Cl)c3F)c2cn1 | 102 nM | 8 nM | > 320000 nM | – | – | – | – | – | –
O=C(NO)c1cc2ccn(Cc3c(F)ccc(Cl)c3F)c2cn1 | 131 nM | 7 nM | > 1000 nM | – | – | – | – | – | –
O=C(O)c1cc2ccn(Cc3cc(Cl)cs3)c2cn1 | 3200 nM | – | – | – | – | – | – | – | –
O=C(NO)c1cc2ccn(Cc3cccc(CO)n3)c2cn1 | 5730 nM | 730 nM | > 10000 nM | – | – | – | – | – | –
CONC(=O)c1cc2ccn(Cc3ccc(F)cc3F)c2cn1 | 356 nM | 21 nM | > 320000 nM | 1 | 0.68 | – | – | – | –
O=C(NO)c1cc2ccn(Cc3ccc(F)cc3)c2cn1 | 137 nM | 9 nM | 159000 nM | 0.92 | – | – | – | – | –
N#Cc1cc(F)ccc1Cn1ccc2cc(C(=O)NO)ncc21 | 812 nM | 120 nM | > 10000 nM | – | – | – | – | – | –
N#Cc1ccc(Cn2ccc3cc(C(=O)NO)ncc32)cc1 | > 10000 nM | 1200 nM | > 10000 nM | – | – | – | – | – | –
NC(=O)c1cc(F)ccc1Cn1ccc2cc(C(=O)NO)ncc21 | 1300 nM | 55 nM | > 10000 nM | – | – | – | – | – | –
O=C(c1cc2ccn(Cc3ccc(F)cc3)c2cn1)N(O)Cc1ccccc1 | 23000 nM | 330 nM | > 320000 nM | 1 | – | – | – | – | –
CN(O)C(=O)c1cc2ccn(Cc3ccc(F)cc3)c2cn1 | 250 nM | – | 200000 nM | – | – | – | – | – | –
O=C(O)c1cc2ccn(Cc3ccccc3F)c2cn1 | > 50000 nM | – | – | – | – | – | – | – | –
O=C(O)c1cc2ccn(Cc3ccc(F)cc3F)c2cn1 | 3500 nM | – | – | – | – | – | – | – | –

SMILES | IC50 [1] | EC50 [2] | CC50 [3] | hepatic extraction ratio at 4 h [4] | hepatic extraction ratio at 4 h [5] | Activity [6] | Activity [7] | Activity [8] | Activity [9]
NC(=O)c1cccc(Cn2ccc3cc(C(=O)NO)ncc32)c1 | 1720 nM | 530 nM | > 10000 nM | – | – | – | – | – | –
O=C(O)c1cc2ccn(Cc3cccc(Cl)c3F)c2cn1 | 950 nM | – | – | – | – | – | – | – | –
O=C(O)c1cc2ccn(Cc3c(F)cc(Cl)cc3F)c2cn1 | 1190 nM | – | – | – | – | – | – | – | –
O=C(O)c1cc2ccn(Cc3ccc(F)c(F)c3F)c2cn1 | 3690 nM | – | – | – | – | – | – | – | –
CON(C)C(=O)c1cc2ccn(Cc3ccc(F)cc3F)c2cn1 | > 50000 nM | > 10000 nM | > 10000 nM | 1 | 1 | – | – | – | –
NC(=O)c1cc(Cn2ccc3cc(C(=O)NO)ncc32)ccc1F | 608 nM | 58 nM | > 10000 nM | – | – | – | – | – | –
O=C(NO)c1cc2ccn(Cc3ccc(F)cc3F)c2cn1 | 84 nM | 8 nM | > 320000 nM | 0.9 | < 0.26 | Active | Active | Active | Active
O=C(NO)c1cc2ccn(Cc3ccccn3)c2cn1 | 779 nM | 88 nM | > 10000 nM | – | – | – | – | – | –
CCCN(O)C(=O)c1cc2ccn(Cc3ccc(F)cc3)c2cn1 | 618 nM | 350 nM | 26000 nM | 0.96 | – | – | – | – | –
CC(C)CN(O)C(=O)c1cc2ccn(Cc3ccc(F)cc3)c2cn1 | 1700 nM | 1400 nM | 102000 nM | 0.95 | – | – | – | – | –
CN(O)C(=O)c1cc2ccn(Cc3ccc(F)cc3F)c2cn1 | 250 nM | 32 nM | 135000 nM | 1 | < 0.36 | Not Active | Not Active | Not Active | Not Active
O=C(c1cc2ccn(Cc3ccc(F)cc3)c2cn1)N(O)CCCO | 804 nM | 300 nM | 77000 nM | 0.95 | – | – | – | – | –
O=C(NO)c1cc2ccn(Cc3ccc(Cl)s3)c2cn1 | 387 nM | 20 nM | > 10000 nM | – | – | – | – | – | –
O=C(O)c1cc2ccn(Cc3ccc(F)cc3)c2cn1 | 7350 nM | – | – | – | – | – | – | – | –
NC(=O)c1ccc(Cn2ccc3cc(C(=O)NO)ncc32)cc1 | > 10000 nM | > 10000 nM | > 10000 nM | – | – | – | – | – | –
N#Cc1cccc(Cn2ccc3cc(C(=O)NO)ncc32)c1 | 1620 nM | 500 nM | > 10000 nM | – | – | – | – | – | –

From ChEMBL document CHEMBL1154670, “Azaindole hydroxamic acids are potent HIV-1 integrase inhibitors” (J Med Chem, 2009)
